Measured values: ChEMBL document CHEMBL1944515 (J Med Chem, 2012)
Active and inactive are the calls of the source. No cut-off for these calls is given here.

What was measured:
HeLa [1] = assay: Cytotoxicity against human HeLa cells after 72 hrs by MTT assay; assay type: functional, cell-based
A549 [2] = assay: Cytotoxicity against human A549 cells after 72 hrs by MTT assay; assay type: functional, cell-based; conditions: A549, 72 h
HL-60 = assay: Cytotoxicity against human HL60 cells after 72 hrs by MTT assay; assay type: functional, cell-based; conditions: HL-60, 72 h
Jurkat = assay: Cytotoxicity against human Jurkat cells after 72 hrs by MTT assay; assay type: functional, cell-based
Method in brief: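 8 × 10^3 cells/well were preincubated 18 h at 37 °C, 5% CO2, then given graded concentrations for 72 h, with final DMSO not above 0.25%. Viability was read by MTT. […] Mean ± SE from at least three experiments.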

MCF7 = assay: Cytotoxicity against human MCF7 cells after 72 hrs by MTT assay; assay type: functional, cell-based; conditions: MCF7, 72 h
HT-29 = assay: Cytotoxicity against human HT-29 cells after 72 hrs by MTT assay; assay type: functional, cell-based; conditions: HT-29, 72 h
[3] = Inhibition of bovine tubulin polymerisation after 20 mins by turbidimetric analysis; design: species or system Bos taurus
Method in brief: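 Bovine brain tubulin at 10 μM was preincubated with varying compound concentrations in glutamate buffer at 30 °C, cooled to 0 °C, and 0.4 mM GTP added. Samples were warmed to 30 °C and assembly followed by turbidity at 350 nm.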

Bos taurus = species: Bos taurus; assay: Displacement of [3H]colchicine from bovine tubulin at 5 uM by DEAE-cellulose filter method
Method in brief: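 Inhibition of [3H]colchicine binding was measured in mixtures of 1 μM tubulin, 5 μM [3H]colchicine and 5 μM test compound. Results are percent inhibition of binding.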

LoVo [4] = assay: Cytotoxicity against human LoVo cells after 72 hrs by MTT assay; assay type: functional, cell-based
Method in brief: (§1)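 Cells seeded at 8 × 10^3 per well and left 18 h at 37 °C, 5% CO2, then given fresh medium with compound at a range of concentrations for 72 h; DMSO at most 0.25% final. Viability read by MTT relative to 0.25% DMSO-treated cells. […] LoVoDoxo kept in Ham's F12 with 0.1 μg/mL doxorubicin; A549-T12 kept in DMEM with 12 nM paclitaxel.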

LoVo [5] = assay: Cytotoxicity against human doxorubicin-resistant LoVo cells after 72 hrs by MTT assay; assay type: functional, cell-based; method in brief: as §1
LoVo [6] = assay: Resistance ratio of IC50 for human doxorubicin-resistant LoVo cells to human LoVo cells; assay type: functional
CCRF-CEM [7] = assay: Cytotoxicity against human CEM cells after 72 hrs by MTT assay; assay type: functional, cell-based; method in brief: as §1
[8] = Cytotoxicity against human CEM/VBL100 cells after 72 hrs by MTT assay; assay type: functional, cell-based; conditions: CEM/VBL100, 72 h; method in brief: as §1
CCRF-CEM [9] = assay: Resistance ratio of IC50 for human CEM/VBL100 cells to IC50 for human CEM cells; assay type: functional
[10] = Cytotoxicity against human A549-T12 cells after 72 hrs by MTT assay; assay type: functional, cell-based; conditions: A549, 72 h; method in brief: as §1
A549 [11] = assay: Resistance ratio of IC50 for human A549-T12 cells to IC50 for human A549 cells; assay type: functional
HeLa [12] = assay: Induction of cell cycle arrest in human HeLa cells assessed as increase in G2/M phase cells after 24 hrs by flow cytometry; assay type: functional, cell-based
Method in brief: (§2)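 5 × 10^5 exponentially growing HeLa cells were treated with 15–250 nM for 24 h, fixed in ice-cold 70% ethanol, then treated with lysis buffer containing RNase A and 0.1% Triton X-100. PI staining of DNA content, read by flow cytometry. Mean ± SEM of three independent experiments.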

HeLa [13] = assay: Induction of cell cycle arrest in human HeLa cells assessed as increase in G2/M phase cells at 30 nM after 24 hrs by flow cytometry; assay type: functional, cell-based; method in brief: as §2
HeLa [14] = assay: Induction of cell cycle arrest in human HeLa cells assessed as G2/M phase cells at 60 nM after 24 hrs by flow cytometry; assay type: functional
Method in brief: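 Exponentially growing HeLa cells (5 × 10^5) were treated 24 h at 15–250 nM. Cells were fixed in ice-cold 70% ethanol, lysed with RNase A/0.1% Triton X-100 buffer and stained with propidium iodide. DNA content was measured by flow cytometry to score G2/M fraction. Mean ± SEM of three independent experiments.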

HeLa [15] = assay: Induction of cell cycle arrest in human HeLa cells assessed as decrease in G1 phase cells at 15 to 250 nM after 24 hrs by flow cytometry; assay type: functional, cell-based; method in brief: as §2
HeLa [16] = assay: Induction of cell cycle arrest in human HeLa cells assessed as decrease in S phase cells at 15 to 250 nM after 24 hrs by flow cytometry; assay type: functional, cell-based; method in brief: as §2
HeLa [17] = assay: Induction of apoptosis in human HeLa cells assessed as increase in annexin-V positive apoptotic cells after 24 to 48 hrs by FITC conjugated annexin-V/PI staining-based flow cytometry; assay type: functional, cell-based
Method in brief: (§3)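 Flow cytometry of HeLa cells after 24 or 48 h exposure, double-stained with annexin-V-FITC and propidium iodide. Excitation at 488 nm, emission at 525 nm (FITC) and 585 nm (PI). Quadrants scored as live, early apoptotic, late apoptotic or necrotic cells.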

HeLa [18] = assay: Induction of apoptosis in human HeLa cells assessed as increase in annexin-V positive apoptotic cells at 50 to 100 nM by FITC conjugated annexin-V/PI staining-based flow cytometry; assay type: functional, cell-based; conditions: TDE = time-dependent effect; method in brief: as §3
HeLa [19] = assay: Induction of mitochondrial depolarization in human HeLa cells after 24 to 48 hrs by JC1-based fluorescent staining; assay type: functional, cell-based
Method in brief: (§4)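 Mitochondrial membrane potential in HeLa cells after 24 or 48 h incubation, measured with the JC-1 dye by flow cytometry. Aggregates read as red (590 nm) and monomers as 530 nm; output is the percentage of depolarized cells. Mean ± SEM of three independent experiments.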

HeLa [20] = assay: Induction of mitochondrial depolarization in human HeLa cells at 50 to 100 nM by JC1-based fluorescent staining; assay type: functional, cell-based; conditions: TDE = time-dependent effect; method in brief: as §4
HeLa [21] = assay: Induction of ROS production in human HeLa cells at 50 to 100 nM after 24 to 48 hrs by HE staining-based flow cytometry; assay type: functional, cell-based
Method in brief: (§5)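 HeLa cells were exposed for 24 or 48 h, then stained with hydroethidine or H2-DCFDA for ROS and read by flow cytometry. DMSO ≤0.25%. Mean ± SEM of three independent experiments.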

HeLa [22] = assay: Induction of ROS production in human HeLa cells at 50 to 100 nM after 24 to 48 hrs by H2-DCFDA staining-based flow cytometry; assay type: functional, cell-based; method in brief: as §5

Row | Compound | IC50 (HeLa [1]) [nM] | IC50 (A549 [2]) [nM] | IC50 (HL-60) [nM] | IC50 (Jurkat) [nM] | IC50 (MCF7) [nM] | IC50 (HT-29) [nM] | IC50 [3] [nM] | inhibition (Bos taurus) [%] | other results
1 | CCCCCOc1ccc(-c2nnnn2-c2cc(OC)c(OC)c(OC)c2)cc1 | 6400 | > 10000 | > 10000 | > 10000 | > 10000 | > 10000 |  |  | 
2 | CCCCOc1ccc(-c2nnnn2-c2cc(OC)c(OC)c(OC)c2)cc1 | > 10000 | > 10000 | > 10000 | > 10000 | > 10000 | > 10000 |  |  | 
3 | COc1cc(-n2nnnc2-c2ccccc2)cc(OC)c1OC | 4100 | > 10000 | 903 | 3.8 | > 10000 | > 10000 |  |  | 
4 | COc1cc(-c2nnnn2-c2cc(OC)c(OC)c(OC)c2)cc(OC)c1OC | > 10000 | > 10000 | > 10000 | > 10000 | > 10000 | > 10000 |  |  | 
5 | COc1cc(-n2nnnc2-c2ccc(C)cc2)cc(OC)c1OC | 255 | 3420 | 329 | 222 | 1780 | 673 |  |  | 
6 | COc1ccc(-c2nnnn2-c2cc(OC)c(OC)c(OC)c2)cc1 | 2.6 | 222 | 2.9 | 2.6 | 38.5 | 4.6 | 2500 | 54 | 
7 | CCc1ccc(-c2nnnn2-c2cc(OC)c(OC)c(OC)c2)cc1 | 29 | 3380 | 53.1 | 55.1 | 12.6 | 182 | 3700 | 47 | 
8 | CCOc1ccc(-n2nnnc2-c2cc(OC)c(OC)c(OC)c2)cc1 | 0.3 | 7.4 | 0.7 | 0.26 | 2.8 | 3.1 | 2000 | 71 | IC50 (LoVo [4]): 118 nM; IC50 (LoVo [5]): 96.9 nM; Ratio IC50 (LoVo [6]): 0.8; IC50 (CCRF-CEM [7]): 3.8 nM; IC50 [8]: 0.5 nM; Ratio IC50 (CCRF-CEM [9]): 0.1; IC50 [10]: 4.2 nM; Ratio IC50 (A549 [11]): 0.6; Activity (HeLa [12]): Dose-dependent effect; Activity (HeLa [13]): Active; Activity (HeLa [14]): >80%; Activity (HeLa [15]): Active; Activity (HeLa [16]): Active; Activity (HeLa [17]): Dose-dependent effect; Activity (HeLa [18]): tde; Activity (HeLa [19]): Dose-dependent effect; Activity (HeLa [20]): tde; Activity (HeLa [21]): Active; Activity (HeLa [22]): Active
9 | COc1ccc(-c2nnnn2-c2cc(OC)c(OC)c(OC)c2)cc1Cl | 2.3 | 402 | 3.6 | 10 | 25.2 | 35.9 | 3500 | 50 | 
10 | COc1ccc(-c2nnnn2-c2cc(OC)c(OC)c(OC)c2)cc1OC | 259 | 3570 | 488 | 345 | 2720 | 355 |  |  | 
11 | COc1cc(-n2nnnc2-c2cccs2)cc(OC)c1OC | > 10000 | > 10000 | > 10000 | > 10000 | > 10000 | > 10000 |  |  | 
12 | COc1ccc(-n2nnnc2-c2cc(OC)c(OC)c(OC)c2)cc1 | 952 | > 10000 | 40.3 | 209 | 27.1 | 265 | 2100 | 70 | 
13 | COc1ccc(-c2nnnn2-c2cc(OC)c(OC)c(OC)c2)cc1F | 2.8 | 332 | 7.3 | 1.3 | 29.7 | 2.7 | 2100 | 60 | 
14 | COc1cc(-n2nnnc2-c2ccc(C(C)=O)cc2)cc(OC)c1OC | 648 | > 10000 | 596 | 325 | > 10000 | 6030 |  |  | 
15 | CCCOc1ccc(-c2nnnn2-c2cc(OC)c(OC)c(OC)c2)cc1 | 11.1 | 495 | 43.3 | 47 | 66.2 | 105 | 3100 | 46 | 
16 | COc1ccc(-c2nnnn2-c2cc(OC)c(OC)c(OC)c2)cc1C | 2.1 | 37.7 | 2 | 4.1 | 15.4 | 5.6 | 2500 | 59 | 
17 | CCOc1ccc(-c2ncnn2-c2cc(OC)c(OC)c(OC)c2)cc1 |  |  |  |  |  |  | 760 | 86 | 
